# Arr AP2 block = inhibitors of beta-arrestin/AP2 binding, primary screen, biochemical, GPCR trafficking, flow cytometry | beta-arrestin 1 C-terminal peptide binding to AP2 beta2-adaptin appendage (human) | FITC-arrestin peptide / GST-AP2 beads; AP2 beta2 appendage carries R879A mutation | inhibition, % at 10 µM | 340,000 tested, 0.31% active | AID 504490, 2011;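 active means inhibition above a set limit, near 3 SD of compounds lacking own fluorescence, cut at about 54% in these data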;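 further: plate controls were DMSO wells for no effect and 5 µM unlabelled arrestin peptide for full effect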
#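 Test system: GST-tagged AP2 beta2-adaptin appendage (R879A) on 4 µm glutathione beads; also added: fluorescein-tagged arrestin peptide at 50 nM final; timing: 12 min plus 1 h, RT; signal: flow cytometry, FL1 (488/535 nm); read-out: percent drop in bead-associated FITC signal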
# CAL PDZ FP-1 = untagged CAL PDZ binding inhibitors, primary screen, biochemical, fluorescence polarization, HTS | Golgi-associated PDZ and coiled-coil motif-containing protein (Homo sapiens), Q9HD26 | purified CAL PDZ, TMR-peptide fluorescence polarization, 1 h | inhibition, % at 24.9 µM | 300,000 tested, 0.92% active | AID 602252, 2012;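 active means mean inhibition of at least 30% with at least half of replicates also reaching 30%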;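 further: 0% = DMSO neutral control and 100% = excess unlabeled competitor peptide PRC23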
# CAL PDZ FP-2 = CAL PDZ peptide-binding inhibitors, primary screen, biochemical, fluorescence polarization, Cer-tagged CAL PDZ, HTS; purified CAL PDZ, TMR-peptide fluorescence polarization, 1 h; Golgi-associated PDZ and coiled-coil motif-containing protein (Homo sapiens), Q9HD26; inhibition, % at 20 µM; 330,000 tested, 0.02% active;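 active means highest replicate inhibition of at least 40%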;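 further: plate controls were DMSO neutral control wells for no effect and unlabeled competitor peptide control wells for full effect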
#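 Assay system – tagged CAL PDZ protein CerCALP, purified · Timing – 1 h at RT · Compound – single point, 20 µM · Measured by – fluorescence polarization from S- and P-plane intensities, G-factor corrected · Evaluation – inhibition from polarization loss · Probe or stimulus – TMR reporter peptide T*-PRC34 · Buffer or medium – pH 7.4 phosphate-saline buffer, reducing agent, detergent, IgG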
# DDE Tn7 FP inh = inhibitors of Tn7 peptide binding to fibrin DD(E), primary screen, biochemical, fluorescence polarization, human fibrin, Tn7 probe | AID 720508, 2013 | FP displacement of FITC-Tn7 peptide from fibrin DD(E); 0% = median of compound wells per plate | Fibrinogen beta chain (Homo sapiens), P02675 | 370,000 tested, 0.13% active | inhibition, % at 8.3 µM;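 active means inhibition above the mean of compounds falling within the control limits plus 3 SD of them, cut at about 14% in these data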;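 further: 0% = plate median of compound wells and 100% = 10 µM Aha-Tn7 peptide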
# Target sequence (P02675 whole entry, looked up): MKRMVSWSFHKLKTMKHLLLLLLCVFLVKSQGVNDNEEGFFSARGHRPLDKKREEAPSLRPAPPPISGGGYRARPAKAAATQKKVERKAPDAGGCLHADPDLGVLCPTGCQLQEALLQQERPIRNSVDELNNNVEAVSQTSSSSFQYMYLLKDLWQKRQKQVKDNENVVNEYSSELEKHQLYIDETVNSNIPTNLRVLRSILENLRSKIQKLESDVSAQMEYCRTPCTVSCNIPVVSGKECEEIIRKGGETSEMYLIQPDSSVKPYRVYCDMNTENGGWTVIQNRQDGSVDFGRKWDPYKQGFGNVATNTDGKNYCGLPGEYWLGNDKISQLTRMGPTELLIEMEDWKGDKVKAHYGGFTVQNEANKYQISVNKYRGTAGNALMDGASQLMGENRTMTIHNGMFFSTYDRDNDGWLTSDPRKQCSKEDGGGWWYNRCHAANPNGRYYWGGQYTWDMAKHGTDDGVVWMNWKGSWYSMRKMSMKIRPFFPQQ
#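 Assay system: human fibrin DD(E). Input: DD(E) 2 µM final. Medium: Tris buffer with calcium and detergent, pH 7.8. Compound dosing: single point at 8.3 µM. Timing: 10 min plus 3 h, room temperature. Technique: fluorescence polarization of the labelled Tn7 tracer. Read-out: percent inhibition. Replicates: singlicate testing.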
# Tn6 DDE FP = inhibitors of Tn6 peptide binding to fibrin DD(E), primary screen, biochemical, fluorescence polarization, human fibrin, Tn6 probe. AID 720509, 2013. inhibition, % at 8.3 µM. Fibrin DD(E) TRITC-Tn6 fluorescence polarization displacement. 370,000 tested, 0.21% active;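 active means inhibition above a per-campaign cutoff: mean of compounds within control limits plus 3 SD, cut at about 15% in these data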;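 further: 0% = median of all compound wells on the plate and 100% = blocking peptide control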
# DDE Tn6 FP ctr = counter-screen for inhibitors of Tn6 peptide binding to fibrin DD(E); shares compounds with Tn6 DDE FP; TRITC-Tn6 fluorescence polarization displacement; 0% = median of compound wells, not DMSO; inhibition, % at 8.3 µM; 680 tested, 2% active; AID 720621;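 active means inhibition above the mean of test compounds lying between the control limits plus 3 SD of those, cut at about 14% in these data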;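 further: 0% = median of compound wells and 100% = wells with Aha-Tn7 blocking peptide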
# Tn6 DDE conf = inhibitors of Tn6 peptide binding to fibrin DD(E), confirmation, biochemical, fluorescence polarization, human fibrin, Tn6 probe | FP displacement of TRITC-Tn6 peptide from DD(E); 0% = per-plate median of test wells | shares compounds with Tn6 DDE FP | 680 tested, 10% active | AID 720631, 2013 | inhibition, % at 8.3 µM;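 active means inhibition above the mean of compounds lying within the control limits plus 3 SD, cut at about 16% in these data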;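 further: 100% = high control wells holding a competing inhibitor peptide at 10 µM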
# * hit, by the source's call; . = no result given. This is a sample that favours compounds with a hit; in the whole collection about 1.4% have one here.
SMILES,Arr AP2 block,CAL PDZ FP-1,CAL PDZ FP-2,DDE Tn7 FP inh,Tn6 DDE FP,DDE Tn6 FP ctr,Tn6 DDE conf
Cc1ccc(CNC(=O)C2CCC(=O)N2Cc2ccc(C)cc2)cc1 (stereo not given),-22.1,-1.6,-0.1,1.0,-3.7,.,.
CC(=O)c1ccc(NC(=O)C2CC(=O)N(Cc3ccccc3)C2)cc1 (stereo not given),0.9,1.3,0.3,6.0,15.7*,-1.9,-2.8
Cn1c(N)c(C(=O)COC(=O)CC2CC3CCC2C3)c(=O)n(C)c1=O (stereo not given),8.1,87.5*,9.9,7.0,15.5*,9.5,6.4
COC(=O)[C@@]12CCCCC3=C1N(CCC3)C(=O)[C@H]2CC(=O)N1CCN(C(=O)C2CC2)CC1,.,.,.,0.8,-1.9,.,.
COc1ccc(NS(=O)(=O)c2ccc3nc(COc4ccc5ccccc5c4)[nH]c3c2)cc1,-5.5,5.4,-0.7,3.5,54.5*,-0.7,-10.4
O=C(CNC(=O)c1ccc(Cl)cc1)OCc1nc2ccccc2s1,-6.0,3.2,-2.3,-0.5,2.7,.,.
Cc1cc(Br)ccc1SCC(=O)OCC(=O)NCc1ccco1,6.5,3.0,-0.3,1.3,15.4*,-0.2,-0.6
Cc1ccc(Cl)cc1NC1=C/C(=N\S(=O)(=O)c2cccs2)c2ccccc2C1=O,3.0,1.1,-3.4,-2.0,53.1*,8.0,6.4
CC(C)(C)OC(=O)NCc1ccccc1/C=C/S(=O)(=O)NCc1ccccc1,.,.,.,0.8,7.5,.,.
CCN(CC)CCN(C(=O)CCOc1ccccc1)c1nc2ccc(F)cc2s1,-10.7,-3.3,-0.5,4.1,15.8*,10.4,3.6
CCOC(=O)[C@@]12CCCC3=C1N(CCC3)C(=O)[C@H]2CC(=O)NCc1ccccc1,.,.,.,-10.1,4.2,.,.
O=C(NC1CCN(Cc2ccccc2)CC1)c1ccc(S(=O)(=O)NCc2ccco2)cc1,12.1,-0.8,-0.6,-9.0,1.3,.,.
COc1ccccc1NS(=O)(=O)c1cccc(C(=O)N2CCN(C(=O)c3ccco3)CC2)c1,-2.9,-2.5,0.4,5.5,16.5*,0.1,1.2
C[C@H]1COc2cc(N3CCCC3)ccc2S(=O)(=O)N1C,.,.,.,-0.6,0.5,.,.
O=C(COC(=O)CSc1ccc(Br)cc1)NCc1ccco1,-13.6,-4.7,-1.8,5.1,0.5,.,.
Cc1ccc(S(=O)(=O)NCCC(=O)NC(C)c2ccccc2)cc1 (stereo not given),-5.5,0.3,-2.3,-4.1,-3.6,.,.
O=C(Cc1ccccc1)NC(NNc1ccccc1)(C(F)(F)F)C(F)(F)F,14.8,1.6,-1.3,-2.8,15.5*,14.1*,7.1
COc1ccccc1NS(=O)(=O)c1cccc(NC(=O)Nc2ccc(Cl)cc2)c1,26.3,-8.2,-5.7,-3.1,170.1*,10.5,23.2*
CCC(C)NC(=O)c1csc2c1CCCCC2 (stereo not given),-8.7,-8.5,.,3.5,18.7*,0.8,2.2
O=C(Cn1cc2c(n1)CCCCC2)Nc1c(F)cc(F)cc1Br,-26.1,-1.3,-2.4,2.4,16.9*,-0.7,-4.8
Cc1ccc(C)c(OCC(=O)Nc2ccc3c(c2)OCO3)c1,-5.1,-2.7,-1.0,.,.,.,.
Cc1ccc(NC(=O)CSc2nnc(CNC(=O)c3ccco3)o2)cc1,-8.0,-0.9,-2.9,-0.3,2.4,.,.
COc1ccccc1CCC(=O)Nc1ncc(C)s1,-1.2,-0.4,0.2,2.7,15.5*,-1.3,-4.7
COc1c(Br)cc(Br)cc1/C=C1/C(=O)N=C(N)N1C,5.0,5.3,0.2,3.9,2.1,.,.
CCCCCCCCN1C(=O)[C@@H](CC(=O)NCc2ccccc2)C[C@@]2(C(=O)OC)C1=C[C@H](C(C)C)O[C@@H]2C1CC1,.,.,.,-4.8,-5.0,.,.
SMILES,Arr AP2 block,CAL PDZ FP-1,CAL PDZ FP-2,DDE Tn7 FP inh,Tn6 DDE FP,DDE Tn6 FP ctr,Tn6 DDE conf
CN(CCCNC(=O)C1CCC(=O)N1Cc1ccccc1Cl)c1ccccc1 (stereo not given),6.0,-0.8,-0.1,3.2,1.3,.,.
C[C@H]1[C@@H](NC(=O)c2cccc(C(F)(F)F)c2)CC[C@@]23CCCN2C(=O)CCC[C@@H]13,.,.,.,3.8,6.4,.,.
COc1ccccc1CCNC(=O)CCn1c(=O)c2cccn2c2ccc(F)cc21,-4.3,-2.2,0.0,4.0,-7.9,.,.
O=C(CN1CC(=O)Oc2ccccc21)OCC(=O)c1ccccc1,1.0,-0.6,-2.5,7.1,-0.6,.,.
Cc1ccccc1/C(N)=N/OC(=O)N1c2ccccc2Sc2ccccc21,0.7,0.1,-1.3,0.4,1.0,.,.
O=C(Nc1ccc(Cl)cn1)C1CCN(c2ncnc3c2nc2n3CCCCC2)CC1,-0.2,12.6,-1.9,-0.6,17.1*,-3.2,-3.4
c1cc(-c2ccoc2)n2ccnc2c1,.,.,.,8.0,23.1*,-6.8,-7.3
O=C(COC(=O)COc1ccccc1)Nc1ccc(Br)cc1F,21.5,0.4,-0.2,-1.5,-1.4,.,.
CCOC(=O)C1CCCN(C(=O)c2ccc(S(=O)(=O)NCc3ccco3)cc2)C1 (stereo not given),23.7,-5.3,-2.4,-0.8,2.7,.,.
COc1ccc(NC(=O)N(C)C[C@@H]2OCc3ccccc3-c3c(n(C)c4ccccc34)C(=O)N([C@H](C)CO)C[C@H]2C)c(OC)c1,.,.,.,-6.2,17.3*,-3.7,-5.3
O=C(N/N=C/c1cccnc1)C(=O)N1CCCCCC1,8.1,.,0.9,6.8,15.2*,-2.5,-4.5
CC(CCN1CCC(C(O)(c2ccccc2)c2ccccc2)CC1)Oc1ccc(F)cc1 (stereo not given),.,.,.,-8.7,0.8,.,.

# Screening data as filed in PubChem.
